Hits are enriched below; roughly 2.2% of the tested compounds scored in any of these assays.
FLuc inh counter: firefly luciferase enzyme inhibitors, primary screen, artefact control for luciferase-based inhibitor screens, biochemical, luminescence, ATPLite. 10 min. 1.5% of 200,000 active. Luciferin 4-monooxygenase (Photinus pyralis), P08659. inhibition, % at 10 µM;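 active = inhibition above about 50% when tested at 10 µM, limit read from the data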
Target sequence (P08659 whole entry, looked up): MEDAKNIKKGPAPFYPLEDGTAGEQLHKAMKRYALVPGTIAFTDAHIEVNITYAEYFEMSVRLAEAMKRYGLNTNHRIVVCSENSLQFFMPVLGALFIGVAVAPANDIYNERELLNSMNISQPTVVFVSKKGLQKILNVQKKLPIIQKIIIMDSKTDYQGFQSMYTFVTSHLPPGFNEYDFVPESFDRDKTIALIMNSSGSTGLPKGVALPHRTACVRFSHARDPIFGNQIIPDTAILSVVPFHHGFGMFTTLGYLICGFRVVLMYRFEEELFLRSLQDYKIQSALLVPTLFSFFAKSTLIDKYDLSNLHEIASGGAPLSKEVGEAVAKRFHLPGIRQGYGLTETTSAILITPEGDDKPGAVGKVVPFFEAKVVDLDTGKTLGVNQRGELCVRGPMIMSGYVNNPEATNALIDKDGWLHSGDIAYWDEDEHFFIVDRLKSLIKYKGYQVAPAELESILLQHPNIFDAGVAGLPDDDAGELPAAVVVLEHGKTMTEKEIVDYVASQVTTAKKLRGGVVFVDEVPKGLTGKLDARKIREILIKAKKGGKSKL
APP 5'UTR act: activators of APP 5'UTR luciferase reporter, primary screen, SH-SY5Y cells; SH-SY5Y APP 5'UTR luciferase reporter, luminescence; zero percent = DMSO vehicle wells; activation, % at 2 µM; 1% of 190,000 active;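 active = activation above a set limit, based on mean plus 3 SD of controls, cut at about 140% in these data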
FLuc act counter: FLuc activators, initial screening, artefact control for FLuc-dependent activation tests, biochemical, ATPlite luminescence; Luciferin 4-monooxygenase (Photinus pyralis), P08659; ATPlite luciferase biochemical, 10 min; 0 = ATP-free wells, 1 = DMSO control; activation factor at 10 µM; 200,000 tested, under 10 active; AID 1027, 2008;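 active = luciferase activation factor, scaled between plate controls, of at least 2 with compound at 10 µM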
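test system = cell-free luciferase reagent | medium = PBS as buffer for the ATP substrate | dosing = test compounds dosed from 2 mM stocks in 100% DMSO | incubation = 10 min at ambient temperature | detection = luminescence measurement of luciferase light output | benchmarks = low control with PBS replacing ATP, high control enzyme plus ATP without compound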
PPC-1+TRAIL kill: compounds killing PPC-1 cancer cells with TRAIL present, primary screen, TRAIL potentiator project, ATPLite luminescence, uHTS; PPC-1 cells + TRAIL, ATPLite viability luminescence; cell killing (% activity), % at 4 µM or 5 µM; 0.41% of 220,000 active; AID 1443, 2008;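 active = cell killing above 50% in the first pass at 4 µM, then a duplicate retest at 5 µM averaging 50% or more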;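 also: plate controls were cells with TRAIL plus DMSO for no effect and medium-only wells lacking cells for full effect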
TRAIL sens C8: viability loss with TRAIL in NB7+C8 cells, primary screen, TRAIL sensitizer project, cell-based, ATPlite luminescence | inhibition (viability loss, TRAIL sensitization), % at 10 µM | 1% of 360,000 active | AID 624354, 2012;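 active = compounds causing at least 50% loss of cell viability in the single-dose screen, relative to plate controls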
NF-kB neuron act: activators of NF-kB expression in neurons, primary screen, cell-based, HTS; human neuronal cells, NF-kB reporter expression; stronger effect = higher value; fold change at 12.5 µM; 1.6% of 190,000 active; AID 1239, 2008; in the data active = fold change above about 3.3
* marks the source's active call; other numbers are inactive results; x = not tested or not shown.

SMILES	FLuc inh counter	APP 5'UTR act	FLuc act counter	PPC-1+TRAIL kill	TRAIL sens C8	NF-kB neuron act
O=C(CCS(=O)(=O)c1ccccc1)Nc1ccc2c(c1)OCO2	-2.5	-1.8	1	0.5	1.5	2.2
Cc1ccc2nc(-c3ccc(NC(=S)NC(=O)C(C)C)cc3)sc2c1	19.7	120.5	0.8	21.6	42.5	3.2
COc1cccc(-c2cc(C(=O)N3CCCCC3C)no2)c1 (stereo unspecified)	27.6	132.7	0.7	29.2	2.1	3.61*
COc1ccccc1C(=O)NNC(=O)c1ccccc1[N+](=O)[O-]	-2.9	12.8	1	-4.4	-3.2	1.21
Cc1ccc(C(=O)NNC(=S)Nc2cccc3ccccc23)s1	57.5*	150.2*	0.4	28.7	7.2	2.35
O=C(CCCc1ccccc1)Nc1ccc2c(c1)OCCO2	34.7	202.9*	0.7	-3.7	4.0	8.01*
O=C(NCc1ccccn1)Nc1cccc(NC(=O)NCc2ccccn2)c1	-2.9	12.3	1	6.1	-2.5	1.6
N#C/C(=N\Nc1ccc(F)cc1)C(=N)N1CCCCCC1	59.1*	185.2*	0.4	x	30.8	7.72*
CCCCC1CCC(C(=O)N(CCCC)c2c(N)n(CCCC)c(=O)[nH]c2=O)CC1 (stereo unspecified)	x	x	x	x	71.9*	x
COc1cccc2cc(-c3ccccc3)c(=O)oc12	59.5*	152.2*	0.4	24.7	29.5	4.69*
CC(C)CCNC(=O)C1(c2cccs2)CCOCC1	-6.0	16.0	1.1	8.0	-9.2	1.18
CC(=O)c1ccc(NC(=O)Nc2cccnc2)cc1	x	x	x	x	52.3*	x
COc1cccc(Cc2n[nH]c(=S)n2Cc2ccco2)c1	x	x	x	3.0	11.9	x
Cc1ccc(C2=NN(S(C)(=O)=O)C(c3cccs3)C2)cc1 (stereo unspecified)	3.3	71.7	1	13.0	-32.5	3.84*
CCOC(=O)CSc1nc2cc3c(cc2cc1C)OCO3	-3.8	-6.2	1	3.6	7.7	1.37
Cc1ccc([C@@]2(OC(=O)c3ccccc3)C(=O)N(C(=O)OC(C)(C)C)c3ccccc32)cc1	x	x	x	x	12.5	x
COc1ccccc1CNC(=O)COC(=O)Cn1cnc2c1c(=O)n(C)c(=O)n2C	x	x	x	x	-31.0	x
CC1(C)Cc2nc3sc(C(=O)NCCCO)c(N)c3cc2CO1	x	x	x	31.8	-7.1	x
CCOC(=O)c1sc2nc3c(cc2c1N)COC(C(C)C)C3 (stereo unspecified)	48.7	144.9*	0.5	20.0	46.0	1.38
Cc1ccc(OCCn2c(NC(=O)c3ccco3)nc3ccccc32)cc1	3.6	9.1	1	2.1	25.1	1.63
CCCc1ccc(OC(=O)c2ccc(O)cc2Cl)cc1	27.6	218.1*	0.7	-15.3	15.8	4.27*
CCCc1ccc(-c2cc(C(=O)NN3CCOCC3)c3ccccc3n2)cc1	58.9*	39.3	0.4	29.2	43.8	1.19
COc1ccccc1OC(=O)CCN1c2ccccc2Sc2ccccc21	-10.4	-7.9	1.1	6.2	10.6	1.04
CCc1c(C)c(C#N)c2nc3ccccc3n2c1Cl	-2.5	-95.0	1	60.1*	x	0.22
CCOc1ccc2nc(NC(=O)NC3CCCCC3)sc2c1	2.9	35.1	1	9.3	1.1	1.28
SMILES	FLuc inh counter	APP 5'UTR act	FLuc act counter	PPC-1+TRAIL kill	TRAIL sens C8	NF-kB neuron act
COc1cc(Cl)c(NC2=CC(=O)C(=O)c3ccccc32)c(OC)c1	x	x	x	x	86.6*	x
O=c1c2ccccc2cnn1-c1ccc(Br)cc1	47.8	124.3	0.5	31.8	20.3	6.36*
CC(C)N(C(=O)c1ccc2nc3c4ccccc4c4ccccc4c3nc2c1)C(C)C	x	-23.6	x	x	x	x
O=C(NCc1ccccc1)c1noc2c1CCCC2	1.4	0.0	1	16.3	3.5	1.41
COc1ccc2c(c1OC)C(=O)N1c3cccc(Cl)c3C(=O)OC21 (stereo unspecified)	3.9	11.1	1	7.4	6.8	1.2
N/C(=N\C(=S)Nc1ccc2c(c1)OCO2)c1ccccc1	x	x	x	x	-8.2	x
CC(=O)Nc1cccc(OCCCNS(=O)(=O)c2ccc(F)cc2)c1	x	x	x	5.1	-20.1	x
COc1ccc(C2C(C(=O)O)c3ccccc3C(=O)N2Cc2ccco2)cc1 (stereo unspecified)	x	x	x	17.7	3.2	x
CCCN(CC(=O)Nc1ccccc1C)C(=O)CCl	-2.5	2.0	1	35.8	91.0*	0.2
CCOc1ccc2nc(NC(=O)c3ccco3)sc2c1	x	x	x	x	60.5*	x
Cc1nnc(NC(=O)c2ccc3c(c2)C(=O)N(CC2CCCO2)C3=O)s1 (stereo unspecified)	67.1*	-2.9	0.3	-6.1	12.5	1.08
CC(/C=N\NC(=O)c1cc(C)oc1C)=C\c1ccccc1	76.3*	33.2	0.2	42.7	49.1	1.48
CCOc1ccc2nc(NC(=O)Nc3cccs3)sc2c1	66.9*	215.8*	0.3	9.7	46.1	9.52*
Cn1c(SCC(=O)Nc2cccc(F)c2)nc2c([nH]c3ccccc32)c1=O	-6.3	17.4	1.1	4.4	-3.2	0.69
Cc1ccccc1CC(=O)N1CCOCC1	x	x	x	x	5.7	x
COc1ccc(CCNC(=O)C2CCN(Cc3nc(-c4cccc(Cl)c4)oc3C)CC2)cc1OC	-7.5	-16.2	1.1	18.5	54.4*	0.78
Cc1ccc(/C=N/Nc2cccc3cccnc23)c(O)c1	59.5*	93.4	0.4	-20.4	37.8	7.48*
COc1ccc(N=C2C(=Nc3ccc(OC)cc3)N(c3ccc(OC)cc3)C(=S)N2C(=O)c2ccc(OC)cc2)cc1	-3.0	-0.2	1	28.1	-10.6	1.06
CCN1C(=O)[C@@H]2[C@H](C1=O)[C@@H]1C(=O)Nc3ccccc3C(=O)N1[C@@H]2c1cccc(Cl)c1	x	x	x	x	-8.6	x
CCOC(=O)CSc1nc2cc(OC)ccc2cc1C#N	-1.3	172.7*	1	42.5	67.0*	8.11*
O=C(/C=C/Nc1cccc([N+](=O)[O-])c1)c1cccs1	50.8*	183.8*	0.5	6.2	2.0	7.47*
COc1cc(/C=N/Nc2nc(=O)[nH]nc2C)cc([N+](=O)[O-])c1O	x	x	x	5.7	4.0	x
COc1ccc2sc(N(CCCN(C)C)C(=O)c3ccc(S(=O)(=O)N4CCc5ccccc5C4)cc3)nc2c1	x	x	x	x	93.1*	x
O=C(N/N=C/c1ccc(Br)s1)c1ccccn1	66.4*	99.6	0.3	33.6	51.6*	3.47*
CCOC(=O)c1cnc2c(-c3ccc(F)cc3)cnn2c1C(F)(F)F	-3.0	16.7	1	-1.8	-1.5	1.16
SMILES	FLuc inh counter	APP 5'UTR act	FLuc act counter	PPC-1+TRAIL kill	TRAIL sens C8	NF-kB neuron act
COC(=O)c1c(NC(=O)c2nc3ccccc3s2)sc2c1CC(C)(C)NC2(C)C	-7.4	-4.8	1.1	19.1	86.3*	1.02
C=CCn1c(/N=C/c2ccc3c(c2)OCO3)nc2ccccc21	71.6*	2.1	0.3	15.2	-1.8	0.99
CSc1cccc(NC(=O)c2cnn3ccccc23)c1	x	x	x	4.5	4.5	x
Cc1cnc(C)c(Nc2nc(C(N)Cc3ccc(Cl)cc3)cs2)n1 (stereo unspecified)	x	x	x	x	4.9	x
O=C(CCc1nnc2n(Cc3ccc(F)cc3)c(=O)c3ccccc3n12)N1CCN(c2ccccn2)CC1	x	x	x	x	25.0	x
O=C(Nc1cccnc1)c1ccc(Cl)c(S(=O)(=O)N2CCCCC2)c1	x	x	x	x	6.6	x
